In ChEMBL document CHEMBL1126782, “Synthesis and pharmacological evaluation of 1-phenyl-3-amino-1,2,3,4-tetrahydronaphthalenes as ligands for a novel receptor with sigma-like neuromodulatory activity” (J Med Chem, 1993):

Legend:
D(2) dopamine receptor [1] = biological target: T1, D(2) dopamine receptor (Rattus norvegicus, UniProt P61169); test: Binding affinity against dopamine receptor D2 from rat striatal homogenates using [3H]YM-09151-2
How it was run: (§1)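 Competition binding with rat striatal homogenates in Tris-HCl, pH 7.4, containing 150 mM NaCl at 30 °C. […] Nonspecific binding was defined by (+)-butaclamol. Six or more concentrations bracketing the IC50 were run in duplicate, with three replications. IC50 values came from curve fitting.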

D(1A) dopamine receptor [2] = biological target: T2, D(1A) dopamine receptor (Rattus norvegicus, UniProt P18901); test: Binding affinity against dopamine receptor D1 from rat striatal homogenates, using [3H]SCH-23390 as radioligand.
T2 sequence (P18901 whole entry): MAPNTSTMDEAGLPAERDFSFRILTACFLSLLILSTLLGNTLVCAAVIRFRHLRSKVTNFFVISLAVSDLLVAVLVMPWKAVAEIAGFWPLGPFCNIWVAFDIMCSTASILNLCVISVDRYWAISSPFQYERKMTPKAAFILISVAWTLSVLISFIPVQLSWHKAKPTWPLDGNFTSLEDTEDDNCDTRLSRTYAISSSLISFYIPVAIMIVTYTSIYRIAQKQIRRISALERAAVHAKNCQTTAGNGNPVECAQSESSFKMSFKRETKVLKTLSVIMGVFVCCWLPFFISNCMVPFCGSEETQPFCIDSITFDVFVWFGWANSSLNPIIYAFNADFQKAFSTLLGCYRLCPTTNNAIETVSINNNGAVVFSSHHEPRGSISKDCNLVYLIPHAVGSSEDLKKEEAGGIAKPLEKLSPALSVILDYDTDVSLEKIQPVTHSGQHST
How it was run: (§2)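 Competition binding with rat striatal homogenates in Tris-HCl, pH 7.4, with 150 mM NaCl at 30 °C. […] Nonspecific binding was defined by 0.3 μM cis-(Z)-flupenthixol. Six or more concentrations bracketing the IC50 were run in duplicate, with three replications. IC50 values came from curve fitting.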

[3] = biological target: Tyrosine 3-monooxygenase (Rattus norvegicus) (UniProt P04177); test: Tyrosine hydroxylase activity at 0.1 uM in rat striatal minces; assay type: functional
Chain of Tyrosine 3-monooxygenase (Rattus norvegicus) (P04177 whole entry): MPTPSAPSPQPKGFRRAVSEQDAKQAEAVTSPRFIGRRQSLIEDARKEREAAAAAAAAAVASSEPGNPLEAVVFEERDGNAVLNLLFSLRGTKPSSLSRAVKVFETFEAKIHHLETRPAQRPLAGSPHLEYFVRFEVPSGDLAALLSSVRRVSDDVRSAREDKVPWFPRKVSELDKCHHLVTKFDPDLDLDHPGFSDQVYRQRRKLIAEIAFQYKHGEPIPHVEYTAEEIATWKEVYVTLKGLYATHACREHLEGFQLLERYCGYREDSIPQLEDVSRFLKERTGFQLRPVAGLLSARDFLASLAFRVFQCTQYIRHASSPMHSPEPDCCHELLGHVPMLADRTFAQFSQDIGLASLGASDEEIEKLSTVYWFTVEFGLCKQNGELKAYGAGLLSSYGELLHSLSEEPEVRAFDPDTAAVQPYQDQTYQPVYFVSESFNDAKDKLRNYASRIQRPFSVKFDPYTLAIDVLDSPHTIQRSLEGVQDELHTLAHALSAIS

D(1A) dopamine receptor [4] = biological target: T2, D(1A) dopamine receptor; test: Binding affinity against dopamine receptor D1 from rat striatal homogenates, using [3H]SCH-23,390 as radioligand; how it was run: as §2
D(2) dopamine receptor [5] = biological target: T1, D(2) dopamine receptor; test: Binding affinity against dopamine receptor D2 from rat striatal homogenates, using [3H]YM-09151-2 as radioligand; how it was run: as §1
[6] = biological target: Tyrosine 3-monooxygenase (Rattus norvegicus) (UniProt P04177); test: Tyrosine hydroxylase activity at 0.1 uM in rat striatal minces; effect not blocked bt BMY-14802; assay type: functional
[7] = biological target: Tyrosine 3-monooxygenase (Rattus norvegicus) (UniProt P04177); test: Tyrosine hydroxylase activity at 0.1 uM in rat striatal minces; effect blocked by BMY-14802; assay type: functional
[8] = biological target: Tyrosine 3-monooxygenase (Rattus norvegicus) (UniProt P04177); test: Tyrosine hydroxylase activity at 0.1 uM in rat striatal minces; effect not blocked by BMY-14802; assay type: functional

T1 sequence (P61169 whole entry): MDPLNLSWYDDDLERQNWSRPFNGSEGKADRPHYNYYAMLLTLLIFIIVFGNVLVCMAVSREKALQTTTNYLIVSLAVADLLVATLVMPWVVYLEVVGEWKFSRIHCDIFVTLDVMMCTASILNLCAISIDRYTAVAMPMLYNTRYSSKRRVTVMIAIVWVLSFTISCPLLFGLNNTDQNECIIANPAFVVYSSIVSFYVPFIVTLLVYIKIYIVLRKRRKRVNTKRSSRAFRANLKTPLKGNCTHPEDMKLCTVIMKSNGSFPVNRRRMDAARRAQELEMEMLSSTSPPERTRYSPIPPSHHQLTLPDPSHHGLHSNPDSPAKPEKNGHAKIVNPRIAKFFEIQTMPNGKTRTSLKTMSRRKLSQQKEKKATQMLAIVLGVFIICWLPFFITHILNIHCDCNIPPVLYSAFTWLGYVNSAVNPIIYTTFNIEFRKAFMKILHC

| SMILES | IC50 (D(2) dopamine receptor [1]) | IC50 (D(1A) dopamine receptor [2]) | Control [3] | also measured |
| --- | --- | --- | --- | --- |
| C=CCNC1Cc2ccccc2C(c2ccccc2)C1 (trans isomer) | 6 µM | 10 µM | 102% |  |
| CN(C)C1Cc2ccccc2C(c2ccccc2)C1 (configuration not stated) |  |  | 101% |  |
| C=CCN(CC=C)C1Cc2ccccc2C(c2ccccc2)C1 (configuration not stated) | 4 µM | 10 µM | 104% |  |
| CN(C)C1Cc2cc(O)c(O)cc2C(c2ccccc2)C1 (trans isomer) [listing 1 of 2 here] | > 5 µM | > 10 µM |  |  |
| CNC1Cc2cc(Cl)c(O)cc2C(c2ccccc2)C1 (trans isomer) |  |  | 99% | IC50 (D(1A) dopamine receptor [4]): 0.849 µM; IC50 (D(2) dopamine receptor [5]): 10 µM |
| NC1Cc2cc(O)c(O)cc2C(c2ccccc2)C1 (trans isomer) [listing 2 of 2 here] |  |  |  | Control [6]: 71% |
| CN(C)[C@H]1Cc2cc(Cl)c(O)cc2[C@H](c2ccccc2)C1 | 4.13 µM |  |  | Control [7]: 128%; IC50 (D(1A) dopamine receptor [4]): 1.89 µM |
| CN(C)C1Cc2cc(O)c(O)cc2C(c2ccccc2)C1 (trans isomer) [listing 2 of 2 here] |  |  |  | Control [8]: 75% |
| CN(C)C1Cc2cc(Cl)c(O)cc2C(c2ccccc2)C1 (cis isomer) |  |  | 94% |  |
| CN(C)[C@H]1CCc2ccccc2[C@H]1c1ccccc1 |  |  | 111% |  |
| C=CCN(C)C1Cc2ccccc2C(c2ccccc2)C1 (configuration not stated) |  |  | 72% |  |
| CCN(CC)C1Cc2ccccc2C(c2ccccc2)C1 (trans isomer) |  |  | 95% |  |
| NC1Cc2ccccc2C(c2ccccc2)C1 (trans isomer) | > 10 µM | > 10 µM | 86% |  |

Further lines, with some results ahead:

| IC50 (D(2) dopamine receptor [1]) | IC50 (D(1A) dopamine receptor [2]) | Control [3] | SMILES | also measured |
| --- | --- | --- | --- | --- |
| > 30 µM | > 30 µM |  | NC1Cc2cc(O)c(O)cc2C(c2ccccc2)C1 (trans isomer) [listing 1 of 2 here] |  |
|  |  | 95% | NC1Cc2cc(O)c(O)cc2C(c2ccccc2)C1 (cis isomer) [listing 1 of 2 here] |  |
| > 5 µM | > 1 µM |  | CN(C)C1Cc2cc(O)c(O)cc2C(c2ccccc2)C1 (cis isomer) [listing 1 of 2 here] |  |
|  |  | 100% | CN(C)C1Cc2cc(O)c(O)cc2C(c2ccccc2)C1 (cis isomer) [listing 2 of 2 here] |  |
| > 10 µM | > 30 µM |  | NC1Cc2cc(O)c(O)cc2C(c2ccccc2)C1 (cis isomer) [listing 2 of 2 here] |  |
